This is an account of results in ChEMBL document CHEMBL1121581, “4-Piperazinyl-10H-thieno[2,3-b][1,5]benzodiazepines as potential neuroleptics” (J Med Chem, 1980).

The subject of series [1] is Mus musculus. Put plainly: Hypothermia in mice after peroral administration. It is filed as functional.
The test system of series [2] is Rattus norvegicus. Put plainly: Compound was assessed for its ability to block a conditioned avoidance response; Dose administered intraperitoneally is 20 mg/kg; 31-50%block. Type of series: functional. The following applies: route intraperitoneal. Summed up:
(§1)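 Shuttle-box conditioned avoidance in Lilly Wistar rats (120–130 g) pretrained to a 5-s buzzer with mild shock after a 1-s failure to respond. Groups of five had 10-min habituation and a 20-min test. Block was taken as shocks received as % of buzzer presentations and graded 0–5. Maximum dose was half the rotarod-disruption ED₅₀.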

Series [3] deals with Rattus norvegicus. Kind of series: Compound was assessed for its ability to produce catalepsy in rats; Dose administered perorally is 50 mg/kg; Group score is 0-3. The settings on record: route oral. Type of series: functional. Put shortly:
(§2)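 Groups of eight Lilly Wistar rats (180–190 g) were dosed orally, then checked at 0.5, 1, 1.5, 2, 3, 4 and 5 h. Front paws were placed on a 1.5-cm rod 7 cm above the table, and hold time was recorded up to 20 min. Each rat was scored 0–5 and its maximum scores were summed per group (maximum 40), then graded 0–4.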

Series [4] in a line: Lethal dose in mice after perorla administration. It is filed as toxicity, organism-based. The following applies: mouse, in vivo, po.
In series [5] the test system is Rattus norvegicus. Put plainly: Compound was assessed for its ability to produce catalepsy in rats; Dose administered perorally is 10 mg/kg; Group score is 4-7. The following applies: route oral. It is filed as functional. Put shortly: as §2
The test system of series [6] is Rattus norvegicus. Kind of series: Compound was assessed for its ability to block a conditioned avoidance response; Dose administered perorally is 10 mg/kg; 26-30%block. The settings on record: route oral. It is filed as functional. Summed up: (§3)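 Lilly Wistar rats (120–130 g) trained in a shuttle box to cross on a 5-s buzzer, with mild shock if no response within 1 s of buzzer end. Only rats with a high conditioned response were used. Groups of five were dosed orally 1 h 50 min before the session, then habituated 10 min and tested 20 min. Shocks were scored as % of stimuli and graded 0–5.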

The test system of series [7] is Rattus norvegicus. Put plainly: Compound was assessed for its ability to block a conditioned avoidance response; Dose administered intraperitoneally is 50 mg/kg; 31-50%block. The settings on record: route intraperitoneal. It is filed as functional. Summed up: as §1
Series [8] has as its system Rattus norvegicus. Put plainly: Compound was assessed for its ability to block a conditioned avoidance response; Dose administered perorally is 4 mg/kg; 26-30%block. It is filed as functional. The following applies: route oral. Put shortly:
as §3

The test system of series [9] is Rattus norvegicus. Kind of series: Compound was assessed for its ability to produce catalepsy in rats; Dose administered perorally is 8 mg/kg; Group score is 4-7. Type of series: functional. The settings on record: route oral. Put shortly:
as §2

For series [10], the system named is Rattus norvegicus. Kind of series: Compound was assessed for its ability to block a conditioned avoidance response; Dose administered intraperitoneally is 40 mg/kg; no significant effect (0-25%block). Type of series: functional. The settings on record: route intraperitoneal. Summed up:
as §1

The test system of series [11] is Rattus norvegicus. Kind of series: Compound was assessed for its ability to block a conditioned avoidance response; Dose administered perorally is 12.5 mg/kg; 76-99%block. It is filed as functional. The following applies: route oral. Summed up:
as §3

Series [12] deals with Rattus norvegicus. Put plainly: Compound was assessed for its ability to produce catalepsy in rats; Dose administered perorally is 10 mg/kg; Group score is 8-15. It is filed as functional. The following applies: route oral. Put shortly: as §2
In series [13] the test system is Rattus norvegicus. Put plainly: Compound was assessed for its ability to block a conditioned avoidance response; Dose administered perorally is 10 mg/kg; 51-75%block. Type of series: functional. The following applies: route oral. Put shortly:
as §3

Series [14] relates to Rattus norvegicus. Kind of series: Compound was assessed for its ability to produce catalepsy in rats; Dose administered perorally is 80; Group score is 8-15. Type of series: functional.
The test system of series [15] is Rattus norvegicus. Put plainly: Compound was assessed for its ability to block a conditioned avoidance response; Dose administered perorally is 30 mg/kg; 51-75%block. It is filed as functional. The settings on record: route oral. Put shortly:
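Trained Lilly Wistar rats (120–130 g) in a shuttle box, 5-s buzzer with mild shock if no response within 1 s of buzzer end. Only high-responders used; groups of five dosed orally 1 h 50 min before test, 10-min habituation, then 20-min session. Block = shocks as % of stimuli presented, scored 0–5 (3 = 51–75% block).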

The subject of series [16] is Rattus norvegicus. Kind of series: Compound was assessed for its ability to block a conditioned avoidance response; Dose administered perorally is 8 mg/kg; 76-99%block. It is filed as functional. The following applies: route oral. Summed up: as §3
Series [17] concerns Rattus norvegicus. Put plainly: Compound was assessed for its ability to block a conditioned avoidance response; Dose administered perorally is 1.25 mg/kg; 51-75%block. Type of series: functional. The settings on record: route oral. Summed up:
as §3

In series [18] the test system is Rattus norvegicus. Kind of series: Compound was assessed for its ability to produce catalepsy in rats; Dose administered perorally is 1.25 mg/kg; Group score is 16-30. It is filed as functional. The following applies: route oral. Summed up: as §2
Series [19] relates to Rattus norvegicus. Put plainly: Compound was assessed for its ability to block a conditioned avoidance response; Dose administered perorally is 50 mg/kg; 51-75%block. It is filed as functional. The settings on record: route oral. Summed up:
as §3

Series [20] concerns Rattus norvegicus. Kind of series: Compound was assessed for its ability to produce catalepsy in rats; Dose administered perorally is 25 mg/kg; Group score is 4-7. Type of series: functional. The settings on record: route oral. Summed up: as §2
Series [21] deals with Rattus norvegicus. Kind of series: Compound was assessed for its ability to block a conditioned avoidance response; Dose administered perorally is 2.5 mg/kg; 31-50%block. Type of series: functional. The following applies: route oral. Put shortly: as §3
For series [22], the system named is Rattus norvegicus. Put plainly: Compound was assessed for its ability to produce catalepsy in rats; Dose administered perorally is 2.5 mg/kg; Group score is 31-40. It is filed as functional. The following applies: route oral. Put shortly: as §2

For `CCc1cc2c(s1)Nc1ccc(F)cc1N=C2NCCN1CCCC1`, in series [1], the EDmin worked out at 200 mg/kg. Also, the Activity in [2] worked out at 2; in series [3] it was 0. In [4], the LD50 was above 400 mg/kg.

For `CN1CCN(C2=Nc3cc(F)ccc3Nc3sc(C(C)(C)C)cc32)CC1`, the EDmin in series [1] was 12.5 mg/kg. The LD50 in [4] is above 400 mg/kg. Further, the Activity in series [5] and in series [6] was 1 in each case.

`CCc1cc2c(s1)Nc1ccc(F)cc1N=C2NCCCN1CCN(C)CC1` returned an EDmin in series [1] of 200 mg/kg. For the same molecule, the LD50 in series [4] was found to be 400 mg/kg. In [7], this molecule registered an Activity of 2.

`CCc1cc2c(s1)Nc1cc(F)ccc1N=C2N1CCN(C)CC1`: the Activity in [8] and in series [9] was 1 throughout. The EDmin in [1] came to 12.5 mg/kg. For the same molecule, the LD50 in [4] was 150 mg/kg.

Consider `CCc1cc2c(s1)Nc1ccc(F)cc1N=C2NCCCO`, for which the EDmin in [1] is above 200 mg/kg. This molecule had an Activity in series [10] of 0. In addition, the LD50 in series [4] amounted to 400 mg/kg.

In [1], `CCc1cc2c(s1)Nc1ccc(F)cc1N=C2N1CC[N+](C)([O-])CC1` gave an EDmin of 25 mg/kg. The Activity amounted to 4 in [11] and 1 in series [5]. The 50% lethal dose (LD50) in series [4] is 200 mg/kg.

`Cc1cc2c(s1)Nc1ccc(F)cc1N=C2N1CC[N+](C)([O-])CC1` displayed an EDmin in series [1] of 6.25 mg/kg. The Activity in series [12] was determined as 2; in [13], 3. The molecule also registered an LD50 in series [4] of 200 mg/kg.

In [1], `CN1CCN(C2=Nc3cc(Cl)ccc3Nc3ccccc32)CC1` [CLOZAPINE] came in with an EDmin of 50 mg/kg. The figures for the Activity in series [14] and in series [15] were 2 and 3, respectively.

In [1], `Cc1cc2c(s1)Nc1ccc(F)cc1N=C2N1CCN(C)CC1` [FLUMEZAPINE] came in with an EDmin of 3 mg/kg. Moreover, the Activity is 1 in [9] and 4 in series [16]. Also, in [4], the LD50 was 200 mg/kg.

Take `O=C(CCCN1CCC(O)(c2ccc(Cl)cc2)CC1)c1ccc(F)cc1` [HALOPERIDOL]: the Activity in [17] and in [18] was 3 throughout. Also, the EDmin in series [1] is 3 mg/kg. Also, the LD50 in series [4] was above 100 mg/kg.

Molecule `CSc1ccc2c(c1)N(CCC1CCCCN1C)c1ccccc1S2` (stereo not given) [THIORIDAZINE] gave an EDmin in [1] of 25 mg/kg. Moreover, the Activity is 3 in [19] and 1 in series [20]. Besides, in [4], the LD50 was found to be 400 mg/kg.

Turning to `OCCN1CCN(CC/C=C2/c3ccccc3Sc3ccc(C(F)(F)F)cc32)CC1` [Z-FLUPENTIXOL], the Activity in series [21] turned out to be 2; in series [22] it was 4. Moreover, the EDmin in series [1] is 3 mg/kg. The 50% lethal dose (LD50) in [4] amounted to 300 mg/kg.
